PubChem BioAssay
Values without a mark were called inactive. Inconclusive results are not listed. Activity calls are given as the source filed them.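 How the source made its calls, unless noted: active means RAM network inhibition above 8.4% in each of two replicates, 3 SD over the compound average; inconclusive means above 8.4% inhibition in only one replicate; inactive means 8.4% inhibition or less in each replicate.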

How the values were obtained:
[1] = OD615 S. cerevisiae growth inhibition, permissive medium, pilot counter-assay, permissive growth control for S. cerevisiae lifespan shortening project (AID 705;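 active means growth inhibition above 25% in both replicates, a cutoff set 3 SD above the mean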); details: OD615, 24 h, at 10 µM, hits give high values
Procedure, shortened: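 System: Engineered DeaD yeast | Buffer or medium: SC raffinose/galactose permissive medium | Incubation: Cells pre-grown 4 h, then 24 h compound exposure, 30 °C humidified | Measured by: Absorbance (optical density) at 615 nm | Read-out: Reduction in yeast growth (OD615)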

[2] = Restrictive medium S. cerevisiae growth inhibition, OD615, pilot screen of yeast lifespan reduction project, restrictive growth control (AID 706;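 active means growth inhibition above a set limit, 3 SD over mean compound inhibition, in both replicates, cut at about 43% in these data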;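 further: modified DeaD lifespan yeast strain shifted to restrictive glucose medium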); details: OD615, 48 h, at 10 µM, hits give high values
Procedure, shortened: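 Material: modified S. cerevisiae; Medium: glucose-based CSMM-D restrictive medium; Compound dosing: one concentration, 10 µM final, 0.25% DMSO; Incubation: 48 h compound exposure at 30 °C; Measured by: OD615.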

[3] = viability gain of MRP-1-high H69AR cells under doxorubicin, pilot screen, MRP-1 activator project, CellTiter-Glo, duplicate (AID 807;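 active means viability increase at or above a cutoff of the median across tested compounds plus 3 SD, cut at about 8.5% in these data, passing the limit was not always enough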;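 further: compound pretreatment 18-22 h then 72 h combined with doxorubicin; 0% = doxorubicin alone and 100% = vehicle without doxorubicin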); details: H69AR viability with doxorubicin, CellTiter-Glo luminescence; at 10 µM; hits give high values
[4] = growth suppression of beta-catenin knockout HCT116, pilot screen, human colon tumor cells (AID 823;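 active means cell viability at or below a set limit in both duplicate runs, the limit being the all-compound median minus 4 SD, cut at about 23% in these data, passing the limit was not always enough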;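 further: 0% = wells killed by 20 µM Hyamine and 100% = untreated DMSO cell wells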); details: CellTiter-Glo, 60 h, at 10 µM, hits give low values
[5] = growth suppression of PTEN-deleted HCT116, pilot screen, cell-based, HCT116 clonal line, CellTiter-Glo (AID 824;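 active means viability at or below 27.92% in each of two runs, the all-compound median minus 4 SD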;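 further: 0% = 20 µM Hyamine control and 100% = vehicle cell control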); details: 60 h, at 10 µM, hits give low values
[6] = inhibitors of the yeast RAM network, pilot screen, dse1pr::URA3 reporter, 5-FOA selection (AID 869;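 active means inhibition over a set limit, the all-compound mean plus 3 SD, in both replicate runs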;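 further: 0% = DMSO wells with no growth and 100% = 10 µM 1-NA-PP1 with full growth; RAM network block rescues cells from 5-FOA so hits raise OD615 growth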); details: S. cerevisiae dse1pr::URA3 5-FOA growth, OD615, 2 d; at 10 µM; hits give high values; strain carries analog-sensitive mutant Cbk1 kinase
[7] = RAM signaling pathway blockade in yeast – S. cerevisiae, Pdr1DBD-CYC8 efflux-inhibited sensitized strain, primary screen (AID 1298);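 further: 0% = DMSO untreated cells without growth and 100% = 10 µM 1-NA-PP1 full growth; higher means more yeast growth rescued from 5-FOA killing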; details: S. cerevisiae cbk1-as DSE1-URA3 strain, 5-FOA growth OD615, 2 d; at 50 µM; hits give high values

Row | SMILES | growth inhibition [1] | growth inhibition [2] | viability increase [3] | viability [4] | viability [5] | inhibition [6] | RAM network inhibition [7]
1 | CN1CCCc2cc3c(C(F)(F)F)cc(=O)oc3nc21 | -5.06% | 5.85% | -1.33% | 94.2% | 102% | 1.14% | 1.82%
2 | CCOc1ccccc1Nc1ncnc2c1cnn2-c1ccccc1 | -6.82% | -5.11% | 3.06% | 93.6% | 91.1% | 2.2% | 5.59%
3 | COCCNC(=O)Cn1cnc2c1c(=O)n(C)c(=O)n2C | -16.3% | -12.6% | -0.95% | 97.6% | 98.3% | 1.23% | 3.4%
4 | COc1ccc(-c2cn3c(C)c(C(=O)N4CCc5ccccc5C4)sc3n2)cc1 | 0.41% | 6.71% | -7.22% | 87.6% | 84.5% | 3.01% | 4.47%
5 | Cc1cccc(NC(=O)C2C(C(=O)O)C3C=CC2C32CC2)c1C (configuration not stated) | -2.43% | -9.19% | -1.67% | 95.2% | 93.5% | 1.42% | -0.78%
6 | Nn1c(SCC(=O)Nc2ccc(F)cc2)nnc1-c1ccccn1 | -4.5% | 0.845% | -0.55% | 109% | 95.7% | 1.88% | 0.9%
7 | CCOC(=O)c1[nH]c2ccccc2c1NC(=O)c1ccc(Br)o1 | -6.18% | -1.93% | -3.95% | 70.3% | 69.9% | 0.96% | 7.09%
8 | O=C1CC(c2ccccc2)CN1C(=O)c1ccccc1 (configuration not stated) | 2.52% | -1.8% | 1.53% | 104% | 98.6% | 2.67% | 6.11%
9 | CC(c1ccccc1)C1C(C#N)=C(N)OC2=C1C(=O)CC(C)(C)C2 (configuration not stated) | -6.48% | -7.79% | -5.71% | 78.4% | 78.9% | 1.78% | 25.6% (active)
10 | CCOC(=O)C1CCN(c2c(N3CCN(Cc4ccccc4)CC3)c(=O)c2=O)CC1 | -4.1% | -4.49% | -0.78% | 90.5% | 86.3% | 1.52% | 6.15%
11 | CCC(C)N1C(=O)CCC1C(=O)NCc1ccc2c(c1)OCO2 (configuration not stated) | -0.51% | -0.82% | -3.05% | 102% | 97.2% | 2.33% | 4.46%
12 | Cc1cc(Cl)ccc1NC(=O)CSc1nnc(-c2ccncc2)n1Cc1ccco1 | 5.41% | 25% | 0.37% | 92.5% | 93.9% | 1% | 3.58%
13 | Cc1cc(Nc2ccccc2Br)n2nc(C)nc2n1 | -3.05% | -13.3% | -2.64% | 107% | 98.2% | 1.9% | -1.82%
14 | Cc1onc(-c2ccccc2)c1C(=O)NC(C)C | -11.8% | -8.11% | 0.11% | 105% | 98.8% | 0.105% | 3.45%
15 | O=C1c2ccccc2C(Nc2ccc3c(c2)OCO3)N1Cc1ccco1 (configuration not stated) | 5.28% | -10.7% | -4.48% | 78% | 73.3% | 1.98% | 2.26%
16 | CCCN(CCC)S(=O)(=O)c1ccc(C(=O)NCc2ccc3c(c2)OCO3)cc1 | -12.9% | -18.8% | -3.62% | 94.5% | 80.3% | 2.21% | 4.05%
17 | CCOc1ccc(Nc2cc(C)nc3nc(C)nn23)cc1 | -10.9% | 5.96% | -3.11% | 110% | 93.9% | 0.67% | 2.62%
18 | Cc1ccc(Nc2nc(C3CC3)cs2)cc1 | -8.21% | -0.01% | -1.97% | 92.5% | 90.5% | 1.38% | 2.72%

Row | SMILES | growth inhibition [1] | growth inhibition [2] | viability increase [3] | viability [4] | viability [5] | inhibition [6] | RAM network inhibition [7]
19 | CC(NS(C)(=O)=O)C(c1cccs1)N1CCN(Cc2ccccc2)CC1 (configuration not stated) | -7.18% | 11.4% | -1.92% | 85.5% | 87.3% | 1.25% | 3.61%
20 | O=C(Cn1nc(Cc2cccnc2)c2ccccc2c1=O)N1CCN(C(=O)c2ccco2)CC1 | 4.07% | 0.805% | -0.74% | 104% | 104% | 0.64% | 2.7%
21 | Cc1ccc(N2CCN(C(=O)c3ccccc3F)CC2)c(C)c1 | -12.4% | -14.5% | 2.73% | 93.3% | 91% | -0.61% | 4.91%
22 | N#Cc1cn(CC(=O)NCC2CCCO2)c2ccccc12 (configuration not stated) | 1.68% | -3% | -1.75% | 93.1% | 91.4% | 1.1% | 5.31%
23 | CCCc1nc(SCc2ccccn2)c2c(=O)n(C)c(=O)n(C)c2n1 | -3.14% | -0.14% | 1.81% | 83.4% | 85.4% | 1.61% | 5.45%
24 | Cc1cc(C)c(C#N)c(Nc2ccc3c(c2)OCCO3)n1 | 0.055% | -10.2% | -1.17% | 97.6% | 93.9% | 0.915% | 0.66%
25 | COC(=O)C1=C(N)OC2=C(C(=O)CC(C)(C)C2)C1c1cccnc1 (configuration not stated) | -3.42% | -15.1% | -1.92% | 95.4% | 90.4% | 0.305% | 2.43%
26 | CC(C)N(C(=O)COc1ccc(Br)cc1Cl)C(C)C | -6.94% | -12.8% | 0.81% | 76.5% | 83.1% | 1.12% | 0.74%
27 | COc1ccccc1-c1cc(C(F)(F)F)nc(N2CCN(c3ccccc3)CC2)n1 | -2.88% | -13.6% | -1.89% | 77.5% | 78.8% | 3.9% | 4.72%
28 | COc1ccc(-c2c(C)oc3c(CN4CCN(C)CC4)c(O)ccc3c2=O)cc1 | -13.2% | -13.7% | -8.83% | 106% | 96.5% | 0.58% | -0.85%
29 | O=C(Nc1nnc(-c2ccccc2)o1)Nc1ccccc1Cl | -15.5% | -12% | -0.05% | 104% | 97.4% | 0.165% | 4.83%
30 | CCCn1c(CNS(=O)(=O)c2ccc(C)cc2)nc2ccccc21 | -7.5% | 7.18% | -2.43% | 83.6% | 85.2% | 0.135% | 0.52%
31 | CCSc1nnc(NC(=O)C(C)C)s1 | 3.02% | -5.11% | 1.51% | 100% | 109% | 0.765% | 0.89%
32 | COc1ccccc1NC(=O)CSc1nc(O)cc(=O)n1-c1ccccc1OC | -0.915% | -0.015% | 0.76% | 100% | 100% | 0.485% | 3.1%
33 | CC1CCCCN1CCNC(=O)c1cnn2ccccc12 (configuration not stated) | -12.7% | -9.32% | -1.7% | 101% | 91.6% | 2.58% | 0.01%
34 | COC(=O)C(C(=O)OC)C(C(=O)OC)C(C(=O)OC)C(=O)OC | -6.07% | -6.78% | -1.54% | 97.2% | 92.6% | 0.42% | -1.61%
35 | Cc1ccc(-c2nn(C)c(=O)c3ccccc23)cc1CNC(=O)c1ccco1 | -19.5% | -16.5% | -6.36% | 78.3% | 72.9% | 1.3% | 6.65%
36 | O=C(NC1CCCCCC1)C1C2C=CC3(CN(Cc4cccnc4)C(=O)C13)O2 (configuration not stated) | 0.045% | 8.75% | 0.68% | 101% | 107% | 0.18% | 1.44%
